Measurements taken from paper PMC8245858 (Acta Pharmaceutica Sinica. B, 2021).
Each block holds one compound with its values, some of them ahead of it.

What was measured:
[1] = system: MGC-803 xenograft; experiment: Gastric cancer cell line-derived xenograft; type: in vivo, nude mice; details: for pathologic examination of heart, liver, spleen, lung and kidney: compared with the saline group, end of treatment
Outline: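 Male nude mice (6–8 weeks) get MGC-803 cells subcutaneously in the right flank. Body weight recorded every two days. After final dose, liver, kidney, lung, heart and spleen taken for histopathology.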

[2] = Caco-2 permeability assay; type: in vitro ADME, human; details: human; for efflux ratio: Caco-2; for Papp: Mean ± RSD, n = 2
[3] = system: gastric cancer cell lines MGC-803, HGC-27, SGC-7901, MKN-45, AGS and BGC-823; experiment: Cell proliferation by sulforhodamine B; type: cell-based, human; details: 72 h
Outline: (§1)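 SRB assay after 72 h exposure. OD read at compound addition (ODstart) is subtracted: relative growth = (ODtreated − ODstart)/(ODcontrol − ODstart); inhibitory rate (%) = (ODcontrol − ODtreated)/(ODcontrol − ODstart) × 100. GI50 obtained per cell line. Mean ± SD (n = 3), three independent experiments, biological duplicates.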

[4] = system: GES1; experiment: Cell proliferation by SRB assay, gastric epithelial cell line; type: cell-based, human; details: 72 h
Outline: as §1

[5] = system: MGC-803 cells; experiment: Cell cycle, PI staining and flow cytometry; type: cell-based, human; details: MGC-803, 48 h
Outline: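 MGC-803 cells exposed to test compound for 48 h, stained with PI and analysed by flow cytometry with quantification. Mean ± SD (n = 3) from three independent experiments with biological duplicates.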

[6] = system: MGC-803 cells; experiment: Intracellular ROS, DCFH-DA staining, flow cytometry; type: cell-based, human; details: 24 h
Outline: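 MGC-803 cells exposed to test compound with or without N-acetylcysteine for 24 h, stained with DCFH-DA and analysed by flow cytometry. Groups compared by two-way ANOVA.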

[7] = system: MGC-803 and MKN-45 cells; experiment: Lipid peroxidation using C11-BODIPY581/591; type: cell-based, human; details: 6 h
Outline: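 After 6 h exposure in 6-well plates, cells are collected and resuspended in PBS with 2 μmol/L C11-BODIPY581/591 for 30 min at 37 °C, then read by flow cytometry. For MGC-803: three independent experiments with biological duplicates, one-way ANOVA.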

[8] = system: GPX4; experiment: qRT-PCR of GPX4 mRNA; type: cell-based, human; details: MGC-803 and MKN-45 cells, 24 h
[9] = system: SLC7A11; experiment: qRT-PCR of SLC7A11 mRNA; type: cell-based, human; details: MGC-803 and MKN-45 cells, 24 h
[10] = system: MGC-803 and MKN-45 cells; experiment: Intracellular ferrous iron; type: cell-based, human; details: 24 h
Outline: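 Cells in 60-mm dishes exposed to test compound for 24 h, alone or with 3-MA. Cells are then collected and homogenised in iron assay buffer, and ferrous iron is measured with a commercial iron assay kit per the maker's protocol. Mean ± SD (n = 3), three independent experiments, biological duplicates.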

[11] = system: GPX4; experiment: GPX4 expression in PDX tumor tissues by IHC; type: in vivo, NOD-SCID mice; details: sensitive PDX models PDX-01, PDX-02 and PDX-03, end of treatment
[12] = system: Caco-2 monolayer; experiment: Caco-2 permeability assay; type: in vitro ADME, human; details: from A to B
[13] = Metabolic stability in human liver microsomes; type: in vitro ADME
[14] = Metabolic stability in rat liver microsomes; type: in vitro ADME
[15] = Metabolic stability in mouse liver microsomes; type: in vitro ADME
[16] = Metabolic stability in dog liver microsomes; type: in vitro ADME
[17] = Metabolic stability in monkey liver microsomes; type: in vitro ADME
[18] = Pharmacokinetic parameters in rats; type: in vivo; details: male, SD, rat, plasma, iv, 20 mg/kg
Outline: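 Study run by a contract laboratory in male SD rats, n = 3. Parameters taken from mean plasma concentration–time curves.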

[19] = Caco-2, Papp (A‒B), direction A‒B
[20] = Caco-2, Papp (B‒A), direction B‒A

GI50 ([3]; Homo sapiens): 880 to 3330 nM
GI50 in GES1 relative to gastric cancer cells [4]: at least five-fold higher
efflux ratio [2]: 0.2
Papp [2, 19]: 16.1 ± 1.01 ×10⁻⁶ cm/s
Papp [2, 20]: 3.3 ± 0.3 ×10⁻⁶ cm/s
permeability class against the Caco-2 monolayer [12]: moderately permeable compound
half-life at 1 μmol/L [13]: 34.9 min
microsomal CLint at 1 μmol/L [13]: 99.4 µL/min/mg
half-life at 1 μmol/L [14]: 31.2 min
microsomal CLint at 1 μmol/L [14]: 111 µL/min/mg
half-life at 1 μmol/L [15]: 23.7 min
microsomal CLint at 1 μmol/L [15]: 146 µL/min/mg
half-life at 1 μmol/L [16]: 32.2 min
microsomal CLint at 1 μmol/L [16]: 108 µL/min/mg
half-life at 1 μmol/L [17]: 23.5 min
microsomal CLint at 1 μmol/L [17]: 148 µL/min/mg
AUC(0-inf) [18]: 14800 ± 1330 ng·h/mL
AUC(0-t) [18]: 14800 ± 1320 ng·h/mL
Cmax [18]: 18300 ± 1420 ng/mL
MRT last [18]: 92.4 ± 7.8 min
Vd [18]: 7.73 ± 1.46 L/kg
half-life [18]: 236 ± 28.8 min
SMILES: C=C1C(=O)[C@@]23C(C(=O)C[C@@H]1[C@H]2OC(=O)[C@@H](N)C(C)C)[C@]12CCCC(C)(C)C1C[C@H]3OC2=O (stereo partly drawn) [a2, (6R,6aR,9S,11bS,14R)-4,4-Dimethyl-8-methylene-7,11,12-trioxododecahydro-1H-6,11b-(epoxymethano)-6a,9-methanocyclohepta[a]naphthalen-14-yl valinate]
cell population in the G2/M phase [5]: significantly increased
level of ROS [6]: markedly elevated
lipid ROS production [7]: dose-dependently elevated
mRNA level of GPX4 [8]: dose-dependently reduced
mRNA level of SLC7A11 [9]: increased
ferrous iron accumulation [10]: significantly increased
tumor growth ([1]; 5, 10, 20 mg/kg once a day for 21 days, tail vein injection): dose- and time-dependently inhibited tumor growth
anti-tumor efficacy compared with 5-FU (15 mg/kg) ([1]; a2 at 10 or 20 mg/kg, once a day for 21 days): more potent than that of the positive control drug 5-FU
pathologic examination of heart, liver, spleen, lung and kidney [1]: no observed adverse effects
effect on mouse body weight ([1]; once a day for 21 days, compared to 5-FU): fewer effect
expression of GPX4 in tumor tissues [11]: decreased expression of GPX4

efflux ratio [2]: 197
Papp [2, 19]: 0.13 ± 0.02 ×10⁻⁶ cm/s
Papp [2, 20]: 24.7 ± 0.1 ×10⁻⁶ cm/s
SMILES: C[C@H]1O[C@@H](O[C@H]2[C@@H](O)C[C@H](O[C@H]3[C@@H](O)C[C@H](O[C@H]4CC[C@@]5(C)[C@H](CC[C@@H]6[C@@H]5C[C@@H](O)[C@]5(C)[C@@H](C7=CC(=O)OC7)CC[C@]65O)C4)O[C@@H]3C)O[C@@H]2C)C[C@H](O)[C@@H]1O [Digoxin]

Second part, the compound before the results:

SMILES: O=c1[nH]cc(F)c(=O)[nH]1 [Compound 5-FU, 5-fluorouracil, reference compound]
pathologic examination of heart, liver, spleen, lung and kidney [1]: no observed adverse effects

SMILES: CC(C)NCC(O)COc1cccc2ccccc12 (centres unmarked) [Propranolol]
efflux ratio [2]: 0.7
Papp [2, 19]: 28.3 ± 0.43 ×10⁻⁶ cm/s
Papp [2, 20]: 18.5 ± 0.3 ×10⁻⁶ cm/s

SMILES: CC(C)Oc1ccc(C(=O)Cn2ccnc2)cc1-n1c(CN2CCN(C(=O)COc3ccc(Cl)cc3)CC2)nc2ccccc2c1=O [IKE, imidazole ketone erastin, reference compound]
effect on cell growth, compound alone ([3]; MGC-803 and MKN-45 cells, SRB): no effect
